Most compounds without a hit are left out; they make up all but 3.3% or so of the library.
TCR CD3 inh: blocks the human TCR-CD3 interaction; TAMRA-labeled TCR probe fluorescence, biochemical; inhibition, % at 9.4 µM; 0.37% of 360,000 active; AID 651800; in the data active = inhibition above about 19%;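 also: recombinant mutant TCR 2C K166C tagged with TAMRA read by polarization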
SIAE primary: inhibitors of human sialic acid acetylesterase SIAE. inhibition, % at 9.66 µM. Q9HAT2. SIAE FP-Rh probe binding, fluorescence polarization. 0.69% of 370,000 active;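 active = inhibition above a cutoff: mean of compounds within the control limits plus 3 SD of those, cut at about 17% in these data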
rCAG binder: binds r(CAG) RNA repeats | AID 651821 | 1.3% of 370,000 active | r(CAG) RNA repeat, TO-PRO-1 dye displacement fluorescence | inhibition, % at 3 µM;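 active = inhibition above the plate cutoff, the mean of all test compounds on that plate plus 3 SD, cut at about 35% in these data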;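 also: higher means more dye released from RNA so lower well fluorescence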
PRMT1 FP inh: inhibitors of human PRMT1 | Q99873 | recombinant PRMT1, activity-based probe fluorescence polarization | inhibition, % at 2.79 µM | 1.3% of 370,000 active | AID 652257;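 active = inhibition above about 21% made by adding two undisclosed values, limit read from the data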
Target sequence (Q99873 whole entry, looked up): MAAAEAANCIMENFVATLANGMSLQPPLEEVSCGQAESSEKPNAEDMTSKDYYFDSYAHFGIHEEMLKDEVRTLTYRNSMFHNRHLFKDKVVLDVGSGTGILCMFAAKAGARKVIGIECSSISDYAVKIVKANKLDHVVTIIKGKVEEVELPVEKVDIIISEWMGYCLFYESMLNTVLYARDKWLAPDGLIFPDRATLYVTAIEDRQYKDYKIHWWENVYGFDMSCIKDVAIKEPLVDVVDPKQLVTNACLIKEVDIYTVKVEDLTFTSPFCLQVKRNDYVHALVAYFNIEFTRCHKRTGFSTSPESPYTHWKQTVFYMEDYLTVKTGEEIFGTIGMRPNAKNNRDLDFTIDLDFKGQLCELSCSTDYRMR
mABHD4 FP: inhibits mouse alpha/beta hydrolase domain 4. Q8VD66. purified mABHD4, FP-Rh probe fluorescence polarization. inhibition, % at 8.92 µM. 0.54% of 370,000 active;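 active = inhibition exceeding the mean over every tested compound plus 3 SD, cut at about 30% in these data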
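Assay system: mABHD4 protein; medium: HEPES pH 7.0, NaCl, Pluronic buffer; dosing: 8.92 µM, single dose; schedule: 45 min + 60 min at 25 °C; signal: FP readout, ex 525 nm / em 598 nm; read-out: normalized percent inhibition of probe labeling; repeats: single replicate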
PRMT1 confirm: confirmation of human PRMT1 inhibitors | 42% of 3,300 active | recombinant His-PRMT1, activity-based probe fluorescence polarization | inhibition, % at 2.79 µM | shares compounds with PRMT1 FP inh;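 active = mean inhibition across replicates above the hit cutoff derived for the earlier primary screen, cut at about 22% in these data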
Hits are given with their value; i = inactive; nt = no result given.

SMILES	TCR CD3 inh	SIAE primary	rCAG binder	PRMT1 FP inh	mABHD4 FP	PRMT1 confirm
Nc1c(C(=O)Nc2ccc(Cl)c(Cl)c2)sc2nc(-c3cccnc3)ccc12	i	i	i	26	i	i
O=[N+]([O-])c1cccc(N=Cc2sc3ccccc3c2O)c1	i	i	i	40	i	25
Cn1c(SSc2ccc(-c3cccnc3)n2C)ccc1-c1cccnc1	i	i	i	69	i	77
O=C(NC(NC(=S)Nc1cccc(C(=O)O)c1)C(Cl)(Cl)Cl)OCc1ccccc1 (stereo unspecified)	i	i	i	i	i	nt
COc1ccc2c(Cl)c(C(=O)N/N=C3\CCCC(=O)C3)sc2c1	i	i	i	38	i	i
Cc1ccc(-c2nnc(SCC(=O)Nc3ccc(-c4nc5ccc(C)cc5s4)cc3)n2Cc2ccco2)cc1	nt	i	i	34	i	22
CCn1c2ccccc2c2cc(NC(=O)c3ccc(Br)o3)ccc21	i	i	i	31	i	45
N=c1c2c(-c3ccccc3)c(-c3ccccc3)n(Cc3ccccc3)c2ncn1C1CCOCC1	nt	i	i	i	i	nt
Cc1ccc(-n2nnnc2C(Cl)(Cl)c2nnnn2-c2ccc(C)cc2)cc1	i	i	i	48	i	90
CN1CCN(c2ccc(S(=O)(=O)N3CCCCC3)cn2)CC1	i	i	i	i	i	nt
COc1ccc(CCNC(=O)CSc2ccc(NC(C)=O)cc2)cc1OC	i	i	i	25	i	31
O=C1C2C3C=CC(CNS(=O)(=O)c4ccccc4)(O3)C2C(=O)N1c1ccc(Cl)cc1 (stereo unspecified)	i	i	i	79.6	i	68.7
Cc1ccc(OCc2nnc(SCC(=O)c3ccc(-c4ccccc4)cc3)n2Cc2ccco2)cc1	nt	i	i	i	i	nt
CCn1c(COc2ccc(Cl)cc2)nnc1SCC(=O)Nc1ccc(Oc2ccccc2)cc1	nt	i	i	i	i	nt
CSS(=O)(=O)c1cccc2cccnc12	i	i	i	91.5	i	96.4
CCOC(=O)CSc1nnc(NCC(=O)OC)c(=O)[nH]1	i	i	i	56	i	54
Cc1ccc(-c2c(NC(=O)c3cccc(C)c3)nc3ncccn23)cc1	nt	i	i	i	i	nt
CCOC(=O)c1c(NC(=O)/C=C/C(=O)O)sc(C)c1-c1ccc(F)cc1	i	i	i	i	i	nt
CCCC(=O)NCc1ccc2c(c1)cc(C)n2C	i	i	i	i	i	nt
CCOC(=O)c1c(NC(C)=O)sc2c1CCC(C=O)=C2Sc1ccccc1	i	i	i	31	i	i
CCC(=O)C1CCCN(C(=O)c2ccc(OC3CCN(C(=O)c4cccnc4)CC3)cc2)C1 (stereo unspecified)	i	i	i	i	i	nt
COc1ccc(-n2c(COc3ccc(Cl)cc3Cl)n[nH]c2=S)cc1	i	i	i	27.3	i	i
Cc1cc(C)c(Nc2n[nH]c(=S)s2)cc1C	i	i	i	46.8	i	22.5
Cc1ccccc1N1CC2=C(C1=O)C(c1ccccc1)NC(=O)N2C (stereo unspecified)	i	i	i	i	i	nt
COc1ccccc1C(=O)NC1CCCCN(Cc2cccc(Cl)c2)C1=O (stereo unspecified)	nt	i	i	i	i	nt
SMILES	TCR CD3 inh	SIAE primary	rCAG binder	PRMT1 FP inh	mABHD4 FP	PRMT1 confirm
CC(=O)Nc1ccc(S(=O)(=O)NC(C)C(=O)NC(C)c2ccccc2)cc1 (stereo unspecified)	i	i	i	44	i	55
CCOc1ccc(C(=O)NN2C(=O)C3C4C=CC(O4)C3C2=O)cc1 (stereo unspecified)	i	i	i	53.2	i	i
CC(=O)Nc1ccc(SCC(=O)c2cc(C)n(-c3ccccc3F)c2C)cc1	i	i	i	28	i	30
CC1(C)Cc2c(C#N)c(N)sc(=S)c2CO1	i	i	i	46	i	i
O=c1c2ccccc2sn1-c1ccc(S(=O)(=O)N2CCCC2)cc1	i	i	i	95	i	97
COc1ccc(C(=O)NCC23C=CC(O2)C2C(=O)N(Cc4ccccc4)C(=O)C23)cc1 (stereo unspecified)	i	i	i	54	i	i
O=[N+]([O-])c1ccccc1C=NN1CCCCCC1	i	i	i	26.1	i	i
Cc1ccc(Nc2n[nH]c(=S)s2)c(C)c1	i	i	i	35.4	i	35.8
O=C(CN1CC[n+]2c(-c3cccs3)csc21)c1ccc(Br)cc1	i	i	i	25	i	42
CC(=O)OCC1=C(C(=O)O)N2C(=O)[C@@H](NC(=O)Cc3cccs3)[C@H]2SC1	i	i	i	i	i	nt
O=C(CSc1ccccn1)c1ccc(F)cc1	i	i	i	27	i	24
C=CCNC(=O)CN(C(=O)Cc1ccc(Cl)nc1)c1cccc(Br)c1	nt	i	i	i	i	nt
Cc1ccc(-n2c(N)c(C#N)c(-c3ccccc3)c(C#N)c2=O)cc1	i	i	i	i	i	nt
Cc1cc(N2CCN(C(=O)Oc3ccc(-c4ccccc4)cc3)CC2)c2ccccc2n1	nt	i	i	i	i	nt
COc1ccc(CCNC(=O)CC2SC(=NCc3ccccc3)NC2=O)cc1 (stereo unspecified)	i	i	i	i	i	nt
CC(C)C1Cc2c(C#N)c(N)sc(=S)c2CO1 (stereo unspecified)	i	i	i	48	i	i
C[C@@H]1COc2cc(Br)ccc2S(=O)(=O)N1Cc1cn(CCC2OCCCO2)nn1	nt	i	i	i	i	nt
CCOC(=O)c1c[nH]c(=S)n(-c2ccccc2)c1=O	i	i	i	i	i	nt
O=C(N/N=C/c1ccco1)c1cccc(S(=O)(=O)Nc2ccccc2Cl)c1	i	i	i	i	i	nt
COc1ccc(C/C(N)=N/OC(=O)c2cccc([N+](=O)[O-])c2)cc1	i	i	i	45	i	i
CCOC(=O)c1csc(NC(=O)C2CCCN(S(=O)(=O)c3ccc([N+](=O)[O-])cc3)C2)n1 (stereo unspecified)	nt	i	i	i	i	nt
CC(C)(C)c1ccc(S(=O)(=O)N2CCCC2C(=O)N2CCN(c3ccccc3)CC2)cc1 (stereo unspecified)	nt	i	i	i	i	nt
C[C@H]1[C@@H](NCc2ccccc2)CC[C@@]23CCCN2C(=O)CCC[C@@H]13	nt	i	nt	i	i	nt
CCOC(=O)[C@]12CCCCC/C=C\1N(CCc1ccc(Cl)cc1)C(=O)[C@H]2CC(=O)NCCCOC	nt	i	i	i	i	nt
CCOC(=O)c1sc(NS(=O)(=O)c2ccc(F)cc2)nc1C	i	i	i	i	i	nt
CCOC(=O)[C@]12CCCCC/C=C\1N(Cc1ccc(OC)cc1)C(=O)[C@H]2CC(=O)N1CCC(c2ccccc2)CC1	nt	i	i	i	i	nt
CCCC[C@H]1C2CC(OC(=O)Nc3ccc(Br)cc3)C(C2)[C@H]2CCCCN21 (stereo partly specified)	nt	i	i	i	i	nt
CCOC(=O)C1=C(C)Nc2ccccc2N/C1=N\S(=O)(=O)c1cccc(Cl)c1	i	i	i	i	i	nt
CN(Cc1cn(Cc2ccccc2)nn1)S(=O)(=O)c1ccccc1Br	nt	i	i	i	i	nt

Source: PubChem
